Entries after “also recorded” stand apart in the source; their conditions may differ. Read-outs that look alike come from different tables or passages of the source.
Key:
[1] = test system: HEK293 (kidney) cell line; test: In vitro cytotoxicity, cell viability; type: cell-based; conditions: 48 h incubation, Cell-Titer Glo cell viability
[2] = In vitro microsomal stability of analogs; type: in vitro ADME, human
HEPG2 (liver) cell line = test: In vitro cytotoxicity, cell viability; type: cell-based; conditions: 48 h incubation, Cell-Titer Glo cell viability
mice [3] = test: Sensorimotor coordination on rotating rod after oral gavage; type: in vivo; conditions: oral gavage 40 mg/kg, rotating rod max 3 minutes, three time-points
[4] = In vitro microsomal stability of analogs; type: in vitro ADME, mouse
[5] = cited from earlier work
[6] = cited from earlier work; remark: listed apart in the source
Procognitive assay = type: in vivo; conditions: data only preliminary
rhesus monkeys = conditions: cited from earlier work
[7] = MAM model of schizophrenia; cited from earlier work
mice [8] = conditions: cited from earlier work
[9] = In vitro liver microsomal stability; type: in vitro ADME, human; conditions: 4 μM compound, 37 °C, 30 minutes
mice [10] = test: 6 Hz electroshock seizure assay; type: in vivo
In short: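 Mice received the test compound i.p. at 100 or 150 mg/kg, depending on the compound. At various time points after dosing, a 6 Hz electroshock lasting 3 seconds was delivered through a corneal electrode. Each animal was then observed for convulsions and scored as protected or not.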

[11] = In vitro liver microsomal stability; type: in vitro ADME, rat; conditions: 4 μM compound, 37 °C, 30 minutes
[12] = In vitro liver microsomal stability; type: in vitro ADME, dog; conditions: 4 μM compound, 37 °C, 30 minutes
rats [13] = test: Prepulse inhibition; type: in vivo; conditions: 30 mg/kg, IP, one hour before testing, PCP·HCl 1.5 mg/kg SC ten minutes prior to testing
In short: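 Rats received the test compound at 30 mg/kg ip one hour before testing, then PCP·HCl (1.5 mg/kg, sc) ten minutes before testing to disrupt PPI. Startle to an auditory stimulus was measured with a non-startling auditory prepulse at 5, 10 and 15 decibels. Results were expressed as mean (+SEM) percent prepulse inhibition and compared with PCP-treated controls given 0 mg/kg drug.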

rats [14] = conditions: cited from earlier work
mice [15] = test: Rotarod assay, i.p. dosing; type: in vivo; conditions: 100 mg/kg i.p., 30 minutes prior to testing, 6 rpm, n=8
In short: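 Mice (n=8) were given the test compound at 100 mg/kg ip 30 minutes before being placed on a rod rotating at 6 rpm for a 1-minute trial. Any mouse that fell 3 times during the trial was scored as toxic (ataxic or sedated).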

[16] = In vitro liver microsomal stability; type: in vitro ADME, mouse; conditions: 4 μM compound, 37 °C, 30 minutes
mice, rats and primates = conditions: cited from earlier work
[17] = poly (I:C) animal model of schizophrenia; cited from earlier work
[18] = human, liver microsomes, Microsomal stability (HLM) % remaining, after 2 hr
[19] = mouse, liver microsomes, Microsomal stability (MLM) % remaining, after 2 hr
[20] = footnote b: compound not detected after 20 minutes
[21] = footnote d: assessed at 1-hour incubation time

C#Cc1ccc2c(c1)C(c1ccccc1F)=N[C@@H](C)c1c(C(=O)NC(C)C)ncn1-2 [8d, (S)-8-Ethynyl-6-(2-fluorophenyl)-N-isopropyl-4-methyl-4H-benzo[f]imidazo[1,5-a][1,4]diazepine-3-carboxa-mide]
HEK293 LD50 [1]: 80.2 ± 11.1 µM
Microsomal stability (HLM) % remaining ([2]; after 2 hr): 38.0 ± 0.5%
Microsomal stability (HLM) Half-life ([2]; after 2 hr): 107 ± 10 min
HEPG2 LD50 (HEPG2 (liver) cell line): 56.9 ± 4.8 µM
Effect on sensorimotor coordination (motor impairment, sedation/ataxia) (mice [3]): did not show any motor impairment
Microsomal stability (MLM) % remaining ([4]; after 2 hr): 75.0 ± 0.3%

C#Cc1ccc2c(c1)C(c1ccccc1F)=N[C@@H](C)c1c(C(=O)NC(C)(C)C)ncn1-2 [8e, (S)-N-(tert-Butyl)-8-ethynyl-6-(2-fluorophenyl)-4-methyl-4H-benzo[f]imidazo[1,5-a][1,4]diazepine-3-carbox-amide]
HEK293 LD50 [1]: 33.6 ± 3.0 µM
Microsomal stability (HLM) % remaining ([2]; after 2 hr): 63.0 ± 0.3%
Microsomal stability (HLM) Half-life ([2]; after 2 hr): 205 ± 14 min
HEPG2 LD50 (HEPG2 (liver) cell line): 43.4 ± 4.0 µM
Effect on sensorimotor coordination (motor impairment, sedation/ataxia) (mice [3]): did not show any motor impairment
Microsomal stability (MLM) % remaining ([4]; after 2 hr): 52.0 ± 0.3%
Microsomal stability (MLM) Half-life ([4]; after 2 hr): 142 ± 9 min

C#Cc1ccc2c(c1)C(c1ccccc1F)=N[C@@H](C)c1c(C(=O)N(C)C)ncn1-2 [8f, (S)-8-Ethynyl-6-(2-fluorophenyl)-N,N,4-trimethyl-4H-benzo[f]imidazo[1,5-a][1,4]diazepine-3-carboxamide]
HEK293 LD50 [1]: >400 µM
Activity in procognitive assay [5]: procognitive (A++ and C++)
half-life ([2]; human, liver microsomes): 0.983 ± 0.0833 h
remaining at 1 h ([2]; human, liver microsomes, Microsomal stability (HLM) % remaining, footnote d: assessed at 1-hour incubation time): 41 ± 0.9%
HEPG2 LD50 (HEPG2 (liver) cell line): >400 µM
Activity in antidepressant assay (forced swim test) [6]: active
Effect on sensorimotor coordination (motor impairment, sedation/ataxia) (mice [3]): only minor impairment
half-life ([4]; mouse, liver microsomes): 0.4 ± 0.0333 h
remaining at 1 h ([4]; mouse, liver microsomes, Microsomal stability (MLM) % remaining, footnote d: assessed at 1-hour incubation time): 19 ± 0.9%

C#Cc1ccc2c(c1)C(c1ccccc1F)=N[C@@H](C)c1c(-c3nc(C)no3)ncn1-2 [9a, (S)-5-(8-Ethynyl-6-(2-fluorophenyl)-4-methyl-4H-benzo[f]imidazo[1,5-a][1,4]diazepin-3-yl)-3-methyl-1,2,4-oxadiazole]
HEK293 LD50 [1]: 69.3 ± 2.3 µM
remaining at 2 h [2, 18]: 86 ± 0.3%
Procognitive effects in the Y-maze paradigm (Procognitive assay): procognitive effects (C+)
Effect on sensorimotor coordination (motor impairment, sedation/ataxia) (mice [3]): did not exhibit motor impairments
remaining at 2 h [4, 19]: 81 ± 0.4%

C#Cc1ccc2c(c1)C(c1ccccc1F)=N[C@@H](C)c1c(-c3nc(CC)no3)ncn1-2 [9b, (S)-3-Ethyl-5-(8-ethynyl-6-(2-fluorophenyl)-4-methyl-4H-benzo[f]imidazo[1,5-a][1,4]diazepin-3-yl)-1,2,4-oxadiazole]
HEK293 LD50 [1]: 46.9 ± 6.6 µM
half-life ([2]; human, liver microsomes): 9.38 ± 2.05 h
remaining at 2 h [2, 18]: 80 ± 0.4%
HEPG2 LD50 (HEPG2 (liver) cell line): 35.1 ± 3.7 µM
Effect on sensorimotor coordination (motor impairment, sedation/ataxia) (mice [3]): exhibited no sensorimotor impairment
half-life ([4]; mouse, liver microsomes): 3.55 ± 0.283 h
remaining at 2 h [4, 19]: 63 ± 0.3%

C#Cc1ccc2c(c1)C(c1ccccc1F)=N[C@@H](C)c1c(-c3nc(C(C)C)no3)ncn1-2 [9c, (S)-5-(8-Ethynyl-6-(2-fluorophenyl)-4-methyl-4H-benzo[f]imidazo[1,5-a][1,4]diazepin-3-yl)-3-isopropyl-1,2,4-oxadiazole]
HEK293 LD50 [1]: 32.5 ± 7.6 µM
half-life ([2]; human, liver microsomes): 43.1 ± 32 h
remaining at 2 h [2, 18]: 91 ± 0.3%
HEPG2 LD50 (HEPG2 (liver) cell line): 21.7 ± 1.8 µM
Effect on sensorimotor coordination (motor impairment, sedation/ataxia) (mice [3]): exhibited no sensorimotor impairment
half-life ([4]; mouse, liver microsomes): 8.33 ± 1.82 h
remaining at 2 h [4, 19]: 79 ± 0.5%

C#Cc1ccc2c(c1)C(c1ccccc1F)=N[C@H](C)c1c(C(=O)OCC)ncn1-2 [compound 1]
Anxiolytic effect (rhesus monkeys): only a minimal anxiolytic effect
Effect on amphetamine-induced hyperactivity of the dopamine system [7]: successfully alleviate the hyperactivity of the dopamine system induced by amphetamine
Anxiolytic and antidepressant effects after UCMS (mice [8]; female mice): exhibited anxiolytic and antidepressant effects
Anxiolytic and antidepressant effects after UCMS (mice [8]; male mice): very weak or none at all
Liver microsomal stability (%-remaining) HLM [9]: 100%
Liver microsomal stability (%-remaining) HLM ([9]; listed as SH-053-2'F-R-CH3 (1)): 100.0%
Protection from 6 Hz electroshock-induced seizures (mice [10]; i.p. 150 mg/kg, various time points, 150 mg/kg): not effective at any time; also recorded: not able to protect mice from electroshock-induced seizures
Liver microsomal stability (%-remaining) RLM [11]: 5.4%
Liver microsomal stability (%-remaining) DLM [12]: 90.3%
Reversal of PCP-induced PPI deficit (rats [13]): failed to reach a significant effect; also recorded: not 1 reversed the PPI deficits
Anxiolytic effect (rats [14]): only a minimal anxiolytic effect
Ataxia in rotarod assay (mice [15]): neither 1 nor 2 produced significant ataxia
Liver microsomal stability (%-remaining) MLM [16]: 59.1%

C#Cc1ccc2c(c1)C(c1ccccc1F)=N[C@@H](C)c1c(C(=O)OCC)ncn1-2 [compound 2]
Anxiolytic effect (rhesus monkeys): exerted anxiolytic effects
HEK293 LD50 [1]: 28.0 ± 4.1 µM
Toxicity in pharmacological assays (mice, rats and primates): not toxic
Microsomal stability (HLM) % remaining [2, 20]: < 5.0^b %
Microsomal stability (HLM) Half-life [2, 20]: < 5^b min
HEPG2 LD50 (HEPG2 (liver) cell line): 73.5 ± 14.4 µM
Liver microsomal stability (%-remaining) HLM [9]: 3%
Liver microsomal stability (%-remaining) HLM ([9]; listed as SH-053-2'F-S-CH3 (2)): 2.3%
Protection from 6 Hz electroshock-induced seizures (mice [10]; i.p. 100 mg/kg, time points 1/4, 1/2, 1, 2, and 4 hours, 100 mg/kg): able to protect some subjects
Liver microsomal stability (%-remaining) RLM [11]: 6.0%
Liver microsomal stability (%-remaining) DLM [12]: 90.7%
Reversal of PCP-induced PPI deficit (rats [13]): reversed PCP-induced prepulse inhibition (PPI) of acoustic startle; also recorded: significantly reversed the PPI deficit; also recorded: reversed the PPI deficits induced by PCP
Anxiolytic effect (rats [14]): exerted anxiolytic effects
Ataxia in rotarod assay (mice [15]): neither 1 nor 2 produced significant ataxia
Effect on amphetamine-induced hyperactivity [17]: successfully mitigated the amphetamine-induced hyperactivity
Microsomal stability (MLM) % remaining [4, 21]: 78.0 ± 0.2^d %
Microsomal stability (MLM) Half-life [4, 21]: 155 ± 9^d min
Liver microsomal stability (%-remaining) MLM [16]: 66.5%

C#Cc1ccc2c(c1)C(c1ccccc1F)=N[C@@H](C)c1c(C#N)ncn1-2 [compound 10, (S)-8-Ethynyl-6-(2-fluorophenyl)-4-methyl-4H-benzo[f]imidazo[1,5-a][1,4]diazepine-3-carbonitrile]
HEK293 LD50 [1]: 81.6 ± 6.7 µM
half-life ([2]; human, liver microsomes): 0.683 ± 0.0833 h
remaining at 2 h [2, 18]: 9 ± 0.3%
HEPG2 LD50 (HEPG2 (liver) cell line): 57.1 ± 5.6 µM
Microsomal stability (MLM) % remaining ([4]; after 2 hr): 17.0 ± 0.6%
half-life ([4]; mouse, liver microsomes): 0.967 ± 0.1 h
remaining at 2 h [4, 19]: 16%
